Experimental data from ChEMBL document CHEMBL1122780, “Trequinsin, a potent new antihypertensive vasodilator in the series of 2-(arylimino)-3-alkyl-9,10-dimethoxy-3,4,6,7-tetrahydro-2H-py rim ido [6,1-a]isoquinolin-4-ones” (J Med Chem, 1984).

Assays:
[1] = test system: Felis catus; assay: Dose estimated to produce 25 mm Hg fall in mean systemic blood pressure of anesthetized cat at 10 min after administration; assay type: functional
[2] = test system: Felis catus; assay: Dose estimated to produce a fall in mean blood pressure of anesthetized cat at 10 min after administration; assay type: functional
In short: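 Cats (2.5–4.0 kg, either sex), ether induction, chloralose 70 mg/kg iv maintenance. Compound in distilled water or propylene glycol given via femoral vein at 0.01–10 mg/kg. Fall in mean arterial pressure read 10 min post-dose; ED25 (dose for 25 mmHg fall) calculated from log dose–response curve.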

[3] = species: Rattus norvegicus; assay: Evaluated for antihypertensive activity in hypertensive(SH) rat
[4] = test system: Rattus norvegicus; assay: Difference in systolic blood pressure of SH rats observed prior to the first application and 2 hr after the fifth application at the oral dose of 25 mg/kg was expressed as Delta BP; assay type: functional, Artery
In short: (§1)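 Male spontaneously hypertensive rats (Wistar–Okamoto, 250–300 g, 12–16 weeks), conscious. Dosed orally once daily for 5 days in 0.9% NaCl or 0.5% carboxymethylcellulose (10 mL/kg); vehicle control group. Rats warmed at 37–38 °C for 10 min, then systolic pressure taken by tail-cuff (piezoelectric pulse detection). ΔBP = pre-first-dose minus 2 h after fifth dose; mean ± SEM, six animals.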

[5] = species: Rattus norvegicus; assay: Delta BP refers to difference in systolic blood pressure of SH rats; assay type: functional, Artery; in short: as §1
[6] = test system: Felis catus; assay: Percent hypotension was determined in cats after administering 25 ug/kg intravenously; assay type: functional
In short: (§2)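 Cats (2.5–4.0 kg, either sex) under ether, maintained on chloralose 70 mg/kg iv. Dosing by femoral vein catheter at 10, 25 or 50 µg/kg. Records initial BP, peak fall in mean arterial pressure, percent hypotension and response duration. Mean ± SEM, five experiments per dose.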

[7] = test system: Oryctolagus cuniculus; assay: Hypotensive activity of compound was evaluated by measuring initial blood pressure in rabbits after administering 25 ug/kg intravenously; assay type: functional
In short: (§3)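 Anesthetized rabbits. Dosing by femoral vein catheter at 10, 25 or 50 µg/kg. Records initial BP, maximal fall in mean arterial pressure, percent hypotension and duration of hypotension. Mean ± SEM, 6–7 experiments per dose.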

[8] = test system: Felis catus; assay: Percent hypotension was determined in cats after administering 10 ug/kg intravenously; assay type: functional; in short: as §2
[9] = test system: Oryctolagus cuniculus; assay: Duration for hypotensive action in rabbits after administering 10 ug/kg intravenously; assay type: functional; in short: as §3
[10] = Compound was tested for toxicity in mice after intraperitoneal administration; assay type: organism-based; conditions: mouse, in vivo, ip
In short: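 Mice (18–22 g), either sex. Compound dissolved in distilled water or suspended in 0.5% (carboxymethyl)cellulose and given ip at 10, 30, 100, 300 and 1000 mg/kg, 1 mL/100 g body weight. Animals observed for 48 h; approximate LD50 calculated by the Campbell and Richter method.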

[11] = test system: Canis familiaris; assay: Hypotensive activity of compound was evaluated by measuring fall in blood pressure in dogs after administering 100 ug/kg intravenously; assay type: functional, Canis lupus familiaris
In short: (§4)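 Mongrel dogs (10–16 kg, either sex) anesthetized with pentobarbitone sodium 35 mg/kg iv. Dosing by femoral vein catheter at 25, 50 or 100 µg/kg. Records initial BP, maximal fall in mean arterial pressure, percent hypotension and duration. Mean ± SEM, 3–8 experiments per dose.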

[12] = test system: Oryctolagus cuniculus; assay: Percent hypotension was determined in rabbits after administering 50 ug/kg intravenously; assay type: functional; in short: as §3
[13] = test system: Canis familiaris; assay: Percent hypotension was determined in dogs after administering 25 ug/kg intravenously; assay type: functional, Canis lupus familiaris; in short: as §4
[14] = test system: Felis catus; assay: Hypotensive activity of compound was evaluated by measuring fall in blood pressure in cats after administering 25 ug/kg intravenously; assay type: functional; in short: as §2
[15] = test system: Canis familiaris; assay: Hypotensive activity of compound was evaluated by measuring fall in blood pressure in dogs after administering 50 ug/kg intravenously; assay type: functional, Canis lupus familiaris; in short: as §4
[16] = test system: Canis familiaris; assay: Percent hypotension was determined in dogs after administering 50 ug/kg intravenously; assay type: functional, Canis lupus familiaris; in short: as §4
[17] = test system: Canis familiaris; assay: Duration for hypotensive action in dogs after administering 100 ug/kg intravenously; assay type: functional, Canis lupus familiaris; in short: as §4
[18] = test system: Canis familiaris; assay: Hypotensive activity of compound was evaluated by measuring initial blood pressure in dogs after administering 100 ug/kg intravenously; assay type: functional, Canis lupus familiaris; in short: as §4
[19] = test system: Oryctolagus cuniculus; assay: Hypotensive activity of compound was evaluated by measuring initial blood pressure in rabbits after administering 50 ug/kg intravenously; assay type: functional; in short: as §3
[20] = test system: Oryctolagus cuniculus; assay: Percent hypotension was determined in rabbits after administering 10 ug/kg intravenously; assay type: functional; in short: as §3
[21] = test system: Felis catus; assay: Hypotensive activity of compound was evaluated by measuring fall in blood pressure in cats after administering 10 ug/kg intravenously; assay type: functional; in short: as §2
[22] = test system: Oryctolagus cuniculus; assay: Duration for hypotensive action in rabbits after administering 25 ug/kg intravenously; assay type: functional; in short: as §3
[23] = test system: Felis catus; assay: Duration for hypotensive action in cats after administering 10 ug/kg intravenously; assay type: functional; in short: as §2
[24] = test system: Canis familiaris; assay: Hypotensive activity of compound was evaluated by measuring initial blood pressure in dogs after administering 25 ug/kg intravenously; assay type: functional, Canis lupus familiaris; in short: as §4
[25] = test system: Felis catus; assay: Percent hypotension was determined in cats after administering 50 ug/kg intravenously; assay type: functional; in short: as §2
[26] = test system: Canis familiaris; assay: Hypotensive activity of compound was evaluated by measuring initial blood pressure in dogs after administering 50 ug/kg intravenously; assay type: functional, Canis lupus familiaris; in short: as §4
[27] = test system: Felis catus; assay: Blood pressure lowering activity in anesthetized cats after intravenous administration of […] of compound; assay type: functional
[28] = test system: Rattus norvegicus; assay: Difference in systolic blood pressure of SH rats observed prior to the first application and 2 hr after the fifth application at the oral dose of 5 mg/kg was expressed as Delta BP; assay type: functional, Artery; in short: as §1
[29] = test system: Canis familiaris; assay: Duration for hypotensive action in dogs after administering 50 ug/kg intravenously; assay type: functional, Canis lupus familiaris; in short: as §4
[30] = test system: Felis catus; assay: Duration for hypotensive action in cats after administering 25 ug/kg intravenously; assay type: functional; in short: as §2
[31] = test system: Oryctolagus cuniculus; assay: Hypotensive activity of compound was evaluated by measuring fall in blood pressure in rabbits after administering 25 ug/kg intravenously; assay type: functional; in short: as §3
[32] = test system: Canis familiaris; assay: Hypotensive activity of compound was evaluated by measuring fall in blood pressure in dogs after administering 25 ug/kg intravenously; assay type: functional, Canis lupus familiaris; in short: as §4
[33] = test system: Oryctolagus cuniculus; assay: Percent hypotension was determined in rabbits after administering 25 ug/kg intravenously; assay type: functional; in short: as §3
[34] = test system: Felis catus; assay: Hypotensive activity of compound was evaluated by measuring initial blood pressure in cats after administering 25 ug/kg intravenously; assay type: functional; in short: as §2
[35] = test system: Felis catus; assay: Hypotensive activity of compound was evaluated by measuring initial blood pressure in cats after administering 10 ug/kg intravenously; assay type: functional; in short: as §2
[36] = test system: Canis familiaris; assay: Duration for hypotensive action in dogs after administering 25 ug/kg intravenously; assay type: functional, Canis lupus familiaris; in short: as §4
[37] = test system: Oryctolagus cuniculus; assay: Hypotensive activity of compound was evaluated by measuring fall in blood pressure in rabbits after administering 50 ug/kg intravenously; assay type: functional; in short: as §3
[38] = test system: Canis familiaris; assay: Percent hypotension was determined in dogs after administering 100 ug/kg intravenously; assay type: functional, Canis lupus familiaris; in short: as §4
[39] = test system: Oryctolagus cuniculus; assay: Hypotensive activity of compound was evaluated by measuring fall in blood pressure in rabbits after administering 10 ug/kg intravenously; assay type: functional; in short: as §3
[40] = test system: Felis catus; assay: Hypotensive activity of compound was evaluated by measuring fall in blood pressure in cats after administering 50 ug/kg intravenously; assay type: functional; in short: as §2
[41] = test system: Oryctolagus cuniculus; assay: Duration for hypotensive action in rabbits after administering 50 ug/kg intravenously; assay type: functional; in short: as §3
[42] = test system: Oryctolagus cuniculus; assay: Hypotensive activity of compound was evaluated by measuring initial blood pressure in rabbits after administering 10 ug/kg intravenously; assay type: functional; in short: as §3
[43] = test system: Felis catus; assay: Duration for hypotensive action in cats after administering 50 ug/kg intravenously; assay type: functional; in short: as §2
[44] = test system: Felis catus; assay: Hypotensive activity of compound was evaluated by measuring initial blood pressure in cats after administering 50 ug/kg intravenously; assay type: functional; in short: as §2

For `COc1cc2c(cc1OC)-c1cc(N(C)c3c(F)cccc3F)nc(=O)n1CC2`, which ED25 [1] is on record?
The ED25 was 6 mg/kg.

What about the ED25 [2] of the same compound?
Its ED25 is 0.03 mg/kg.

And the Antihypertensive activity [3]?
Its Antihypertensive activity is 10 mg/kg.

And the Delta blood pressure [4]?
Its Delta blood pressure is 0 mmHg.

What about the Delta blood pressure [5] of the same compound?
The Delta blood pressure was 0 mmHg.

What does the source list for `COc1cc2c(cc1OC)-c1c/c(=N\c3c(C)cc(C)cc3C)n(C)c(=O)n1CC2.Cl` [TREQUINSIN HYDROCHLORIDE]?
Hypotension [6]: 23.4%; BP [7]: 89.6 mmHg; Hypotension [8]: 16.8%; ED25 [1]: 0.025 mg/kg; Duration [9]: 20.7 min; LD50 [10]: 150 mg/kg; BP [11]: 56.1 mmHg; Hypotension [12]: 28.5%; Hypotension [13]: 22.9%; BP [14]: 25.8 mmHg; BP [15]: 40.8 mmHg; Hypotension [16]: 25.4%; Duration [17]: 140 min; BP [18]: 168.3 mmHg; BP [19]: 84.2 mmHg; Hypotension [20]: 18.6%; BP [21]: 17 mmHg; Duration [22]: 57.8 min; Duration [23]: 16 min; BP [24]: 168.8 mmHg; Hypotension [25]: 28.6%; BP [26]: 163.3 mmHg; ED25 [27]: 0.025 mg/kg; Delta blood pressure [28]: -41 mmHg; Duration [29]: 98.3 min; Duration [30]: 45 min; BP [31]: 26.4 mmHg; BP [32]: 37.5 mmHg; Hypotension [33]: 29.9%; BP [34]: 116 mmHg; BP [35]: 110 mmHg; Duration [36]: 50 min; BP [37]: 24.2 mmHg; Hypotension [38]: 33.7%; BP [39]: 17.4 mmHg; BP [40]: 34.2 mmHg; Duration [41]: 70 min; BP [42]: 93.8 mmHg; Duration [43]: 82.5 min; BP [44]: 125 mmHg
